Series [1] has as its target Plasma kallikrein (Homo sapiens, UniProt P03952). Briefly: Inhibition of human plasma kallikrein using fluorogenic H-Pro-Phe-Arg-AMC peptide as substrate preincubated for 15 mins followed by substrate addition measured by fluorescence-based assay. Conditions: read-out: Ki(app).
Series [2] concerns the target Plasma kallikrein (Rattus norvegicus, UniProt P14272). The series can be described thus: Inhibition of recombinant Sprague-Dawley rat plasma kallikrein using fluorogenic H-Pro-Phe-Arg-AMC peptide as substrate preincubated for 15 mins followed by substrate addition measured by fluorescence-based assay. Conditions: read-out: Ki(app).
Series [3] concerns Plasma. Briefly: Drug level in rat plasma treated with (3S,6S,9R,12S,15S,18S,21S,24S,27R)-15-((1H-imidazol-5-yl)methyl)-1-((S)-1-((S)-2-((S)-2-((R)-2-acetamido-3-mercaptopropanamido)-3-hydroxypropanamido)-3-(1H-indol-3-yl)propanoyl)pyrrolidin-2-yl)-18-(3-amino-3-oxopropyl)-21-(carboxymethyl)-6-(3-guanidinopropyl)-12,24-diisobutyl-9,27-bis(mercaptomethyl)-3-methyl-1,4,7,10,13,16,19,22,25-nonaoxo-2,5,8,11,14,17,20,23,26-nonaazaoctacosan-28-oic acid at 50 uM after 18 hrs by MALDI-TOF analysis. Format: ADME, cell-free. A digest of the protocol:
(§1)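 Peptide from a 1 mM DMSO stock was diluted to 50 μM in citrated mouse, rat or human plasma and incubated at 37 °C for up to 2 days. Samples taken at time points were quenched in 1:1 acetonitrile/methanol and centrifuged. The supernatant was mixed with ammonium bicarbonate in acetonitrile/water, and parent peptide and metabolites were detected by MALDI-TOF.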

The test system of series [4] is Plasma. The series can be described thus: Drug level in human plasma treated with (3S,6S,9R,12S,15S,18S,21S,24S,27R)-15-((1H-imidazol-5-yl)methyl)-1-((S)-1-((S)-2-((S)-2-((R)-2-acetamido-3-mercaptopropanamido)-3-hydroxypropanamido)-3-(1H-indol-3-yl)propanoyl)pyrrolidin-2-yl)-18-(3-amino-3-oxopropyl)-21-(carboxymethyl)-6-(3-guanidinopropyl)-12,24-diisobutyl-9,27-bis(mercaptomethyl)-3-methyl-1,4,7,10,13,16,19,22,25-nonaoxo-2,5,8,11,14,17,20,23,26-nonaazaoctacosan-28-oic acid at 50 uM after 18 hrs by MALDI-TOF analysis. Format: ADME, cell-free. A digest of the protocol:
as §1

In the next series the target is (UniProt A0A8D1M4K5). The series can be described thus: Inhibition of pig plasma kallikrein using fluorogenic H-Pro-Phe-Arg-AMC peptide as substrate preincubated for 15 mins followed by substrate addition measured by fluorescence-based assay. The arrangement: species or system Sus scrofa. Conditions: read-out: Ki(app).
A short description of series [5]: Inhibition of rabbit plasma kallikrein using fluorogenic H-Pro-Phe-Arg-AMC peptide as substrate preincubated for 15 mins followed by substrate addition measured by fluorescence-based assay. More on the design: species or system Oryctolagus cuniculus. Conditions: read-out: Ki(app). The method, boiled down: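 Assays ran at 25 °C in 50 mM Tris-HCl, 250 mM NaCl, 1.5 μM BSA, pH 7.5. PKal (nominal 1–2 nM) was preincubated 15 min with serially diluted peptide. […] Human PKal was purified from plasma; rat PKal was made in-house or bought; other species were purified in-house from kaolin-activated plasma.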

Series [6] can be described thus: Aqueous solubility of the compound in buffer. Format: physicochemical.

*1 amine or outer side, *2 acyl side, *3 side chain or, on linkers, in order; H or OH if unused. Where a SMILES comes first, the peptide text is derived from it. Bridges are numbered along the chain shown (N, C = ends). Roman numbers before positions name the chains, in order. [ ]: non-standard residue; d: D form. ξ: configuration not given here. X1 = CC(=O)N[C@@H](CSCc1cc(C[*:1])cc(C[*:2])c1)C(=O)O; TBMB = c1c(C[*:1])cc(C[*:3])cc1C[*:2]; hArg = N=C(N)NCCCC[C@H](N)C(=O)O; ξAze = O=C(O)C1CCN1

Plasma kallikrein (Homo sapiens, UniProt P03952), sequence (P03952 20-390 limits assumed): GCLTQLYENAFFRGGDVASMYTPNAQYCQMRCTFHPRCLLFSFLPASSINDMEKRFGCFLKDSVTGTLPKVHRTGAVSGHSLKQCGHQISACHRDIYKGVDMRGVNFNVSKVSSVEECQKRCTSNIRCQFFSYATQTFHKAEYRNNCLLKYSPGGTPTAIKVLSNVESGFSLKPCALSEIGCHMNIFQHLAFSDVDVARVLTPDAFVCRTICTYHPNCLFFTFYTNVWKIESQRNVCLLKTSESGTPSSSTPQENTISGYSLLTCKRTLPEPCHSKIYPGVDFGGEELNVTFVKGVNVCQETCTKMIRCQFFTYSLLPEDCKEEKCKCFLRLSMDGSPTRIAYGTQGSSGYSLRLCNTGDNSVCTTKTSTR
Plasma kallikrein (Homo sapiens, UniProt P03952), sequence (P03952 391-638 limits assumed): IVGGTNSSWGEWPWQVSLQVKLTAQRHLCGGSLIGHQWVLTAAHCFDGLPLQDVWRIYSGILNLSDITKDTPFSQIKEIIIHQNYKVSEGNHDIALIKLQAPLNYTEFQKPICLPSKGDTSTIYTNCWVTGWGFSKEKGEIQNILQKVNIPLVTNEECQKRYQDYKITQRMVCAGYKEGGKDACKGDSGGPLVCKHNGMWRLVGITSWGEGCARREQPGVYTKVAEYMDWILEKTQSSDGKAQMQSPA
Plasma kallikrein (Rattus norvegicus, UniProt P14272), sequence (P14272 20-390 limits assumed): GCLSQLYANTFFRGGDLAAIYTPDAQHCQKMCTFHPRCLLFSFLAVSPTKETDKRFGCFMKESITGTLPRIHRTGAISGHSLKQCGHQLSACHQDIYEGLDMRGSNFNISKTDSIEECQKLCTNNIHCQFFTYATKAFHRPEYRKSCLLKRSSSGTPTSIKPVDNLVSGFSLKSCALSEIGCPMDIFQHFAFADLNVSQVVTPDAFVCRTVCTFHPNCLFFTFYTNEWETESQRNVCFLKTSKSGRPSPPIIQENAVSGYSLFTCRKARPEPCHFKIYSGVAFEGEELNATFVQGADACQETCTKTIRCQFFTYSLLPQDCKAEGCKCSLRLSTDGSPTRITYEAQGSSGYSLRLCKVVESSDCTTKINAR
Plasma kallikrein (Rattus norvegicus, UniProt P14272), sequence (P14272 391-638 limits assumed): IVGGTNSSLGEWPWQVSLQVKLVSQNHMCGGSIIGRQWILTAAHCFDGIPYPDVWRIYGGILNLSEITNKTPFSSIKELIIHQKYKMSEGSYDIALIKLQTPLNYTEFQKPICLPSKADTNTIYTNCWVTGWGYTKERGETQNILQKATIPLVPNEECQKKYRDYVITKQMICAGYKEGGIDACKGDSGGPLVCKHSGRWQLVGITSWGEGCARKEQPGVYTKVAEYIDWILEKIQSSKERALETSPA

On to `CC(C)C[C@@H]1NC(=O)[C@H](CC(=O)O)NC(=O)[C@H](CCC(N)=O)NC(=O)[C@H](Cc2cnc[nH]2)NC(=O)[C@H](CC(C)C)NC(=O)[C@@H]2CSCc3cc(cc(c3)CSC[C@@H](C(=O)N[C@@H](C)C(=O)O)NC1=O)CSC[C@H](NC(=O)[C@H](C)N)C(=O)N[C@@H](CO)C(=O)N[C@@H](Cc1c[nH]c3ccccc13)C(=O)N1CCC[C@H]1C(=O)N[C@@H](C)C(=O)N[C@@H](CCCNC(=N)N)C(=O)N2` (H-ACSWPARCLHQDLCA-OH; linker 2-8-14 via TBMB), for which the Ki on Plasma kallikrein [1] was found to be 0.07 nM; on Plasma kallikrein [2] it was 0.9 nM.

Regarding `CC(=O)N[C@H]1CSCc2cc(cc(CSC[C@H](NC(=O)[C@H](CC(C)C)NC(=O)[C@@H](N)CC(=O)O)C(=O)O)c2)CSC[C@@H](C(=O)O)NC(=O)[C@H](CCCNC(=N)N)NC(=O)[C@H](C)NC(=O)[C@@H]2CCCN2C(=O)[C@H](Cc2c[nH]c3ccccc23)NC(=O)[C@H](CO)NC1=O`, the Drug metabolism result with Plasma [3] is given as “Metabolite_Detected”.

As to `CC(=O)N[C@@H](CSCc1cc2cc(c1)CSC[C@H](N)C(=O)N[C@@H](CC(C)C)C(=O)N[C@@H](Cc1cnc[nH]1)C(=O)N[C@@H](CCC(N)=O)C(=O)N[C@@H](CC(=O)O)C(=O)N[C@@H](CC(C)C)C(=O)N[C@H](C(=O)O)CSC2)C(=O)N[C@@H](CO)C(=O)N[C@@H](Cc1c[nH]c2ccccc12)C(=O)N1CCC[C@H]1C(=O)N[C@@H](C)C(=O)O` (I: H-CLHQDLC-OH / II: Ac-CSWPA-OH; linker I:1-I:7-II:1 via TBMB), the Drug metabolism entry with Plasma [4] was “Metabolite_Detected”.

As to `CC(=O)N[C@H]1CSCc2cc(CSC[C@H](NC(=O)[C@H](CC(C)C)NC(=O)[C@@H](N)CC(=O)O)C(=O)O)cc(c2)CSC[C@@H](C(=O)N[C@@H](CC(C)C)C(=O)O)NC(=O)[C@H](CCCNC(=N)N)NC(=O)[C@H](C)NC(=O)[C@@H]2CCCN2C(=O)[C@H](Cc2c[nH]c3ccccc23)NC(=O)[C@H](CO)NC1=O`, the Drug metabolism entry with Plasma [3] was “Metabolite_Detected”.

Turning to `CC(=O)N[C@H]1CSCc2cc3cc(c2)CSC[C@H](NC(=O)[C@H](CCCNC(=N)N)NC(=O)[C@H](C)NC(=O)C2CCN2C(=O)[C@H](Cc2c[nH]c4ccccc24)NC(=O)[C@H](CO)NC1=O)C(=O)N[C@@H](CC(C)C)C(=O)N[C@@H](Cc1cnc[nH]1)C(=O)N[C@@H](CCC(N)=O)C(=O)N[C@@H](CC(=O)O)C(=O)N[C@@H](CC(C)C)C(=O)N[C@H](C(=O)O)CSC3` (stereo partly drawn) (Ac-CSW[ξAze]ARCLHQDLC-OH; linker 1-7-13 via TBMB), the Ki on Plasma kallikrein [1] turned out to be 0.06 nM.

For `CC(=O)N[C@H]1CSCc2cc3cc(c2)CSC[C@H](NC(=O)[C@H](CCCCNC(=N)N)NC(=O)[C@H](Cc2ccc(O)cc2)NC(=O)C2CCN2C(=O)[C@H](Cc2ccccc2)NC(=O)[C@H](CO)NC1=O)C(=O)N[C@@H](CC(C)C)C(=O)N[C@@H](Cc1cnc[nH]1)C(=O)N[C@@H](CCC(N)=O)C(=O)N[C@@H](CC(=O)O)C(=O)N[C@@H](CC(C)C)C(=O)N[C@H](C(=O)O)CSC3` (stereo partly drawn) (Ac-CSF[ξAze]Y[hArg]CLHQDLC-OH; linker 1-7-13 via TBMB), on Plasma kallikrein [1], the Ki was 0.21 nM.

As to `CC(=O)N[C@H]1CSCc2cc3cc(c2)CSC[C@H](NC(=O)[C@H](CCCNC(=N)N)NC(=O)[C@H](Cc2ccc(O)cc2)NC(=O)[C@@H]2CCCN2C(=O)[C@H](Cc2ccccc2)NC(=O)[C@H](CO)NC1=O)C(=O)N[C@@H](CC(C)C)C(=O)N[C@@H](Cc1cnc[nH]1)C(=O)N[C@@H](CCC(N)=O)C(=O)N[C@@H](CC(=O)O)C(=O)N[C@@H](CC(C)C)C(=O)N[C@H](C(=O)O)CSC3` (Ac-CSFPYRCLHQDLC-OH; linker 1-7-13 via TBMB), the Ki at Plasma kallikrein [1] was determined as 0.39 nM; on Plasma kallikrein [2] it was 11 nM; on (UniProt A0A8D1M4K5) it was 22 nM; in series [5], 84 nM.

Take `CC(=O)N[C@H]1CSCc2cc(cc(CSC[C@H](NC(=O)[C@H](CC(C)C)NC(=O)[C@H](CC(=O)O)NC(=O)[C@H](CCC(N)=O)NC(=O)[C@@H](N)Cc3cnc[nH]3)C(=O)O)c2)CSC[C@@H](C(=O)O)NC(=O)[C@H](CCCNC(=N)N)NC(=O)[C@H](C)NC(=O)[C@@H]2CCCN2C(=O)[C@H](Cc2c[nH]c3ccccc23)NC(=O)[C@H](CO)NC1=O` (I: Ac-CSWPARC-OH / II: H-HQDLC-OH; linker I:1-I:7-II:5 via TBMB): the Drug metabolism entry in the series on Plasma [3] is “Metabolite_Detected”.

Take `CC(=O)N[C@H]1CSCc2cc3cc(c2)CSC[C@H](NC(=O)[C@H](CCCNC(=N)N)NC(=O)[C@H](Cc2ccc(O)cc2)NC(=O)[C@@H]2CCCN2C(=O)[C@H](Cc2ccccc2)NC(=O)[C@H](CO)NC1=O)C(=O)N[C@@H](C)CN[C@@H](Cc1cnc[nH]1)C(=O)N[C@@H](CCC(N)=O)C(=O)N[C@@H](CC(=O)O)C(=O)N[C@@H](CC(C)C)C(=O)N[C@H](C(=O)O)CSC3`: the Ki at Plasma kallikrein [1] is 1.3 nM.

For the compound `CC(=O)N[C@@H](CSCc1cc2cc(c1)CSC[C@H](N)C(=O)N[C@@H](CC(C)C)C(=O)N[C@@H](Cc1cnc[nH]1)C(=O)N[C@@H](CCC(N)=O)C(=O)N[C@@H](CC(=O)O)C(=O)N[C@@H](CC(C)C)C(=O)N[C@H](C(=O)O)CSC2)C(=O)N[C@@H](CO)C(=O)O`, the Drug metabolism result with Plasma [4] is given as “Metabolite_Detected”.

With `CC[C@H](C)[C@@H]1NC(=O)[C@H](CC(=O)O)NC(=O)[C@@H]2CCCN2C(=O)[C@H](Cc2ccc(O)cc2)NC(=O)[C@H](Cc2ccc(O)cc2)NC(=O)[C@H](C(C)C)NC(=O)[C@@H]2CSCc3cc(cc(c3)CSC[C@@H](C(=O)N[C@@H](C)C(=O)O)NC1=O)CSC[C@H](NC(=O)[C@H](C)N)C(=O)N[C@@H](CC(N)=O)C(=O)N[C@@H](CC(N)=O)C(=O)N[C@@H](Cc1ccccc1)C(=O)N1CCC[C@H]1C(=O)N[C@@H](Cc1ccccc1)C(=O)N[C@@H](CCCNC(=N)N)C(=O)N2` (H-ACNNFPFRCVYYPDICA-OH; linker 2-9-16 via TBMB), the Ki at Plasma kallikrein [1] stood at 0.44 nM.

On to `CC(=O)N[C@@H](CSCc1cc2cc(c1)CSC[C@H](N)C(=O)N[C@@H](CC(C)C)C(=O)N[C@@H](Cc1cnc[nH]1)C(=O)N[C@@H](CCC(N)=O)C(=O)N[C@@H](CC(=O)O)C(=O)N[C@@H](CC(C)C)C(=O)N[C@H](C(=O)O)CSC2)C(=O)O` (H-CLHQDLC-OH; linker 1-7 via X1), for which, in the series on Plasma [4], the Drug metabolism entry is reported as “Metabolite_Detected”.

With `CC[C@H](C)[C@@H]1NC(=O)[C@H](CC(=O)O)NC(=O)[C@@H]2CCCN2C(=O)[C@H](Cc2ccc(O)cc2)NC(=O)[C@H](Cc2ccc(O)cc2)NC(=O)[C@H](C(C)C)NC(=O)[C@@H]2CSCc3cc(cc(c3)CSC[C@@H](C(=O)N[C@@H](C)C(=O)O)NC1=O)CSC[C@H](NC(=O)[C@H](C)N)C(=O)N[C@@H](CO)C(=O)N[C@@H](Cc1ccccc1)C(=O)N1CCC[C@H]1C(=O)N[C@@H](Cc1ccc(O)cc1)C(=O)N[C@@H](CCCNC(=N)N)C(=O)N2` (H-ACSFPYRCVYYPDICA-OH; linker 2-8-15 via TBMB), in series [6], the solubility entry was “Insoluble”.

As to `CC(=O)N[C@H]1CSCc2cc3cc(c2)CSC[C@H](NC(=O)[C@H](CCCCNC(=N)N)NC(=O)[C@H](C)NC(=O)C2CCN2C(=O)[C@H](Cc2c[nH]c4ccccc24)NC(=O)[C@H](CO)NC1=O)C(=O)N[C@@H](CC(C)C)C(=O)N[C@@H](Cc1cnc[nH]1)C(=O)N[C@@H](CCC(N)=O)C(=O)N[C@@H](CC(=O)O)C(=O)N[C@@H](CC(C)C)C(=O)N[C@H](C(=O)O)CSC3` (stereo partly drawn) (Ac-CSW[ξAze]A[hArg]CLHQDLC-OH; linker 1-7-13 via TBMB), the Ki on Plasma kallikrein [1] is 0.14 nM.

These data come from ChEMBL document CHEMBL4033799, “Stable and Long-Lasting, Novel Bicyclic Peptide Plasma Kallikrein Inhibitors for the Treatment of Diabetic Macular Edema” (J Med Chem, 2018).
